# Results of several laboratories.
# Protocols differ between the studies behind these lines.
Compound,tested on,assay,test system,conditions,endpoint,value
CC(C)(N)CNC(=O)O[C@H]1CCC[C@@]2(C1)OOC1(O2)C2CC3CC(C2)CC1C3 (some centres unmarked),,,"male CD-1 mouse, plasma","oral, 10 mg/kg",Cmax,191 ng/mL
CNC(=O)c1ccc(-c2cnn3ccc(C(=O)N(C)c4ccc(Cl)c(C(=O)O)c4)cc23)cc1,,,"female C57BL/6 mouse, plasma","oral, 3 mg/kg/day",Cmax,1 ng/mL
CC(O)(CS(=O)(=O)c1ccc(F)cc1)C(=O)Nc1ccc(C#N)c(C(F)(F)F)c1 (centres unmarked),Vero,"cell growth or viability, resazurin",,,CC50,> 100 µM
COc1ccsc1CNCC[C@@]1(c2ccccn2)CCOC2(CCCC2)C1,,,"human, plasma","intravenous, 3 mg, single dose, healthy volunteers, infusion",Vd,129 L
COc1ccc([C@@]23Oc4cc(OC)cc(OC)c4[C@@]24N=C(C2CC2)N[C@@]4(O)[C@H](C(=O)N(C)OC)[C@H]3c2ccccc2)cc1,Vero,"cell growth or viability, MTT",,24 h,CC50,> 20 µM
CNC(=O)c1ccc(-c2cnn3ccc(C(=O)N(C)c4ccc(Cl)c(C(=O)OC)c4)cc23)cc1,,,"female C57BL/6 mouse, plasma","oral, 1 mg/kg/day",Cmax,0.1 ng/mL
COCC1=N[C@@]2(O)[C@H](C(=O)N(C)OC)[C@@H](c3ccccc3)[C@]3(c4ccc(OC)cc4)Oc4cc(OC)cc(OC)c4[C@]23N1,Vero,"cell growth or viability, MTT",,24 h,CC50,> 20 µM
NCCNC(=O)O[C@H]1CCC[C@@]2(C1)OOC1(O2)C2CC3CC(C2)CC1C3 (some centres unmarked),,,"male CD-1 mouse, plasma","oral, 10 mg/kg",Cmax,240 ng/mL
